Test results taken from ChEMBL document CHEMBL1136765, “1,3-dioxolane-based ligands as a novel class of alpha1-adrenoceptor antagonists” (J Med Chem, 2003).

Key:
[1] = molecular target: T1, Alpha-1D adrenergic receptor (Rattus norvegicus) (UniProt P23944); experiment: Inhibition of (-)-noradrenaline-induced contraction of rat thoracic aorta (Alpha-1D adrenergic receptor); type: functional, tissue-based
T1 sequence (whole entry): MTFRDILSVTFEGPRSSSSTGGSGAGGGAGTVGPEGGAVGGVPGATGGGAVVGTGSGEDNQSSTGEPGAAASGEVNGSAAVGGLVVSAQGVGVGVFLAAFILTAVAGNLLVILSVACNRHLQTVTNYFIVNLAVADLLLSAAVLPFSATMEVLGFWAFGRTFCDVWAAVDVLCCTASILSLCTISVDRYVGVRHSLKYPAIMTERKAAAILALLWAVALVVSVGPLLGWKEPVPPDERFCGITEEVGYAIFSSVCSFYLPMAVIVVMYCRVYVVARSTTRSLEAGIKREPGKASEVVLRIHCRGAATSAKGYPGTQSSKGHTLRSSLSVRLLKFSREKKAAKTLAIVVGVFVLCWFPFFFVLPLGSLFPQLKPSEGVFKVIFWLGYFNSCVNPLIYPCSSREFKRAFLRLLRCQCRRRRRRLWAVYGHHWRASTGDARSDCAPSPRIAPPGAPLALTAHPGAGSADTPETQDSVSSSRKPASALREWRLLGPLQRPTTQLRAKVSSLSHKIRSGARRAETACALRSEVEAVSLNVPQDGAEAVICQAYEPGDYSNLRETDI
Outline: (§1)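 Endothelium-denuded rat thoracic aorta strips (denudation confirmed by no 100 µM acetylcholine relaxation after 1 µM noradrenaline) in Tyrode, 1 g tension, ≥2 h equilibration. Cumulative (-)-noradrenaline curves at 1 h intervals; third as control, antagonist 30 min before fourth.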

[2] = molecular target: Alpha adrenergic receptor 1A and 1D (Rattus norvegicus) (UniProt P23944+P43140); experiment: Selectivity given as ratio of pKb value against Alpha-1D receptor to pKb value against alpha1A receptor in rat; type: functional
[3] = molecular target: T2, Alpha-1A adrenergic receptor (Rattus norvegicus) (UniProt P43140); experiment: Inhibition of (-)-noradrenaline-induced contraction of rat prostatic vas deferens (alpha1A receptor); type: functional
T2 sequence (whole entry): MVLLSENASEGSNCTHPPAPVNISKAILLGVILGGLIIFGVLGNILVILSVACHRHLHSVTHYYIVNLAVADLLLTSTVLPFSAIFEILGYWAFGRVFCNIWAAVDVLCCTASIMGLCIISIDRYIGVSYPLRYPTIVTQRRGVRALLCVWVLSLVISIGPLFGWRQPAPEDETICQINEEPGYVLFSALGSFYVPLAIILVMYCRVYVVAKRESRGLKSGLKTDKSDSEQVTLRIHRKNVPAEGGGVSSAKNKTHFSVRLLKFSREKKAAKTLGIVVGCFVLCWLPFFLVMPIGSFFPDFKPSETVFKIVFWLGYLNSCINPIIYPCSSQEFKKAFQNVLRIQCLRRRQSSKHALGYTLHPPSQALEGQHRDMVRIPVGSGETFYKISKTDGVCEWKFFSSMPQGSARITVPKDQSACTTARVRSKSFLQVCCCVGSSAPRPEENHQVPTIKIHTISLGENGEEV
Outline: (§2)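 Rat prostatic vas deferens portion equilibrated 60 min, washed every 15 min, primed twice with 10 µM noradrenaline, re-equilibrated 60 min; control noradrenaline concentration-response curve, then antagonist 30 min before repeat curve.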

[4] = molecular target: T3, Alpha-1B adrenergic receptor (Rattus norvegicus) (UniProt P15823); experiment: Inhibition of (-)-phenylephrine-induced contraction of rat spleen (Alpha-1B adrenergic receptor ); type: functional, tissue-based
T3 sequence (whole entry): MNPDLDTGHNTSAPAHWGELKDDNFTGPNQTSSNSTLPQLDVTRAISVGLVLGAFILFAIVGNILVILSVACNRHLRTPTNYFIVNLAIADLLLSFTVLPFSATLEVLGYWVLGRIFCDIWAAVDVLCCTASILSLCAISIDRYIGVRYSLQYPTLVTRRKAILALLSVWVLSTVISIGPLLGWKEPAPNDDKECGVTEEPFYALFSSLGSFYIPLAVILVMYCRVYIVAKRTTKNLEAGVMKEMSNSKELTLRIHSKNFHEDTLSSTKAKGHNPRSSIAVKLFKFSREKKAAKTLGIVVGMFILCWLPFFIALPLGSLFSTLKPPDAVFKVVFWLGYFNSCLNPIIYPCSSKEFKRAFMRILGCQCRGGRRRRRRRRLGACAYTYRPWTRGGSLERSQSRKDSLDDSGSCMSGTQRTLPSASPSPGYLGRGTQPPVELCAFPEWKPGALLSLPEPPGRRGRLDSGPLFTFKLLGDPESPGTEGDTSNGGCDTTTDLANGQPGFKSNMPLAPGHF
Outline: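 Rat spleen strips in buffer containing 4 µM propranolol to block β-adrenoceptors, 1 g resting tension, 2 h equilibration. Isometric cumulative phenylephrine curves at 30 min intervals; first discarded, second control.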

[5] = molecular target: Alpha adrenergic receptor 1A and 1B (Rattus norvegicus) (UniProt P15823+P43140); experiment: Selectivity given as ratio of pKb value against alpha1A receptor to pKb value against alpha-1B receptor in rat; type: functional
[6] = Selectivity given as ratio of pKb value against Alpha-1D receptor to pKb value against Alpha-1B receptor in rat; type: functional
[7] = molecular target: T4, Alpha-1A adrenergic receptor (Rattus norvegicus, UniProt P43140); experiment: Antagonistic activity against (-)-noradrenaline-induced contraction of rat prostatic vas deferens (Alpha-1A adrenergic receptor ); type: functional, tissue-based; details: read-out: pA2 (converted)
T4 sequence (P43140 whole entry): T2 sequence (whole entry)
Outline: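 Rat prostatic vas deferens segments equilibrated 60 min, washed every 15 min, primed twice with 10 µM noradrenaline, then re-equilibrated 60 min. Basal noradrenaline concentration-response curve, then repeat after 30 min antagonist equilibration.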

[8] = molecular target: T5, Alpha-1D adrenergic receptor (Rattus norvegicus, UniProt P23944); experiment: Antagonistic activity against (-)-noradrenaline-induced contraction of rat thoracic aorta (Alpha-1D adrenergic receptor); type: functional, tissue-based; details: read-out: pA2 (converted); outline: as §1
T5 sequence (P23944 whole entry): T1 sequence (whole entry)

[9] = molecular target: T2, Alpha-1A adrenergic receptor (Rattus norvegicus); experiment: Antagonistic activity against (-)-noradrenaline-induced contraction of rat prostatic vas deferens (Alpha-1A adrenergic receptor); type: functional, tissue-based; outline: as §2

COc1cccc(OC)c1OCCNCC1CO[C@@H](c2ccccc2)O1.O=C(O)C(=O)O (some centres undefined)
pKb [1]: 6.18 | Selectivity [2]: 0.7 | pKb [3]: 6.31 | pKb [4]: 6.19 | Selectivity [5]: 1 | Selectivity [6]: 1

COc1cccc(OC)c1OCCNCC1COC(c2ccc3ccccc3c2)O1.O=C(O)C(=O)O (centres undefined)
pKb [1]: 6.65 | Selectivity [2]: 7 | pKb [3]: 5.79 | pKb [4]: 5.12 | Selectivity [5]: 5 | Selectivity [6]: 33

COc1cccc(OC)c1OCCNCC1CO[C@@](C)(c2ccccc2)O1.O=C(O)C(=O)O (some centres undefined)
pKb [1]: 6.69 | Selectivity [2]: 11 | pKb [3]: 5.74 | pKb [4]: 5.93 | Selectivity [5]: 0.6 | Selectivity [6]: 7

COc1cccc(OC)c1OCCNCC1COc2ccccc2O1 (centres undefined)
Kb [7]: 0.437 nM | Kb [8]: 2.51 nM

COc1cccc(OC)c1OCCNCC1CO[C@@H](c2cccc3ccccc23)O1.O=C(O)C(=O)O (some centres undefined)
pKb [1]: 7.07 | Selectivity [2]: 24 | pKb [3]: 5.69 | pKb [4]: 6.38 | Selectivity [5]: 0.2 | Selectivity [6]: 5

COc1cccc(OC)c1OCCNCC1CO[C@](C)(c2ccccc2)O1.O=C(O)C(=O)O (some centres undefined)
Selectivity [2]: 12 | Kb [8]: 129 nM | pKb [3]: 5.8 | pKb [4]: 5.56 | Selectivity [5]: 2 | Selectivity [6]: 21

O=C(O)C(=O)O.c1ccc(OCCNCC2COC3(CCCCC3)O2)cc1 (centres undefined)
pKb [1]: 6.54 | Selectivity [2]: 19 | pKb [3]: 5.27 | pKb [4]: 6.2 | Selectivity [5]: 0.1 | Selectivity [6]: 2

COc1cccc(OC)c1OCCNCC1CO[C@@H](Cc2ccccc2)O1.O=C(O)C(=O)O (some centres undefined)
pKb [1]: 6 | Selectivity [2]: 0.2 | pKb [3]: 6.82 | pKb [4]: 5.45 | Selectivity [5]: 23 | Selectivity [6]: 5

COc1cccc(OC)c1OCCNCC1CO[C@H](C(c2ccccc2)c2ccccc2)O1.O=C(O)C(=O)O (some centres undefined)
pKb [1]: 7.15 | Selectivity [2]: 36 | pKb [3]: 5.6 | pKb [4]: 5.51 | Selectivity [5]: 12 | Selectivity [6]: 44

COc1cccc(OC)c1OCCNCC1COC(c2ccccc2)(c2ccccc2)O1.O=C(O)C(=O)O (centres undefined)
Selectivity [2]: 16 | Kb [8]: 117 nM | pKb [3]: 5.73 | pKb [4]: 5.89 | Selectivity [5]: 0.7 | Selectivity [6]: 11

COc1ccccc1N1CCN(CCN2C(=O)CC3(CCCC3)CC2=O)CC1
pKb [1]: 8.4 | pKb [4]: 7.48

COc1cccc(OC)c1OCCNCC1CO[C@H](c2cccc3ccccc23)O1.O=C(O)C(=O)O (some centres undefined)
pKb [1]: 7.32 | Selectivity [2]: > 209 | pKb [3]: < 5 | pKb [4]: 6.38 | Selectivity [5]: < 0.04 | Selectivity [6]: 9

COc1cccc(OC)c1OCCNCC1CO[C@H](c2ccccc2)O1.O=C(O)C(=O)O (some centres undefined)
pKb [1]: 6.44 | Selectivity [2]: 0.7 | pKb [4]: 5.7 | pKb [9]: 6.61 | Selectivity [5]: 8 | Selectivity [6]: 6

O=C(O)C(=O)O.c1ccc(OCCNCC2CO[C@@H](c3ccccc3)O2)cc1 (some centres undefined)
pKb [1]: 6.94 | Selectivity [2]: 9 | pKb [3]: 6.01 | pKb [4]: 6.4 | Selectivity [5]: 0.4 | Selectivity [6]: 4

COc1cccc(OC)c1OCCNCC1CO[C@@H](C(c2ccccc2)c2ccccc2)O1.O=C(O)C(=O)O (some centres undefined)
pKb [1]: 6.88 | Selectivity [2]: 1 | pKb [3]: 6.77 | pKb [4]: 5.44 | Selectivity [5]: 21 | Selectivity [6]: 28

O=C(O)C(=O)O.c1ccc(OCCNCC2CO[C@H](c3ccccc3)O2)cc1 (some centres undefined)
pKb [1]: 7.09 | Selectivity [2]: 45 | pKb [3]: 5.44 | pKb [4]: 6.3 | Selectivity [5]: 0.1 | Selectivity [6]: 6

COc1cccc(OC)c1OCCNCC1CO[C@H](Cc2ccccc2)O1.O=C(O)C(=O)O (some centres undefined)
pKb [1]: 5.13 | Selectivity [2]: 0.6 | pKb [3]: 5.36 | pKb [4]: 5.77 | Selectivity [5]: 0.4 | Selectivity [6]: 0.2
